ChEMBL document CHEMBL1153829, “Exploiting chemical libraries, structure, and genomics in the search for kinase inhibitors” (Science, 1998)
Activity calls are given as the source filed them. No cut-off for these calls is given here.

Assays:
[1] = Induction of microtubule […]
Saccharomyces cerevisiae [2] = assay: Effect on HTA1 gene expression in delta snq2, delta pdr5 and delta erg6 knock out yeast YRP1 bearing cdc28-4 mutant allele assessed as change in mRNA level at 25 µM after 2 hrs by high-density oligonucleotide array; assay type: functional, organism-based
Saccharomyces cerevisiae [3] = assay: Upregulation of YDL223c gene expression in delta snq2, delta pdr5 and delta erg6 knock out yeast YRP1 at 25 µM after 2 hrs by high-density oligonucleotide array; assay type: functional, organism-based; settings: 25 M
Method in brief: (§1)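 Drug-sensitized yeast strain grown to late logarithmic phase, then exposed to 25 μM inhibitor for 2 h. Polyadenylated mRNA was isolated and converted to biotin-labeled cRNA, which was hybridized to a set of four arrays carrying over 260,000 25-nucleotide oligomers. Transcripts changing more than twofold were scored, from triplicate hybridizations in each of two independent experiments.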

Nucleic Acid = assay: Induction of condensation of DNA; assay type: nucleic-acid assay
Saccharomyces cerevisiae [4] = assay: Induction of PFK26 gene expression in delta snq2, delta pdr5 and delta erg6 knock out yeast YRP1 at 25 µM after 2 hrs by high-density oligonucleotide array; assay type: functional, organism-based; settings: 25 M; method in brief: as §1
Saccharomyces cerevisiae [5] = assay: Downregulation of HTB2 mRNA expression in delta snq2, delta pdr5 and delta erg6 knock out yeast YRP1 at 25 µM after 2 hrs by high-density oligonucleotide array; assay type: functional, organism-based; settings: 25 M
Method in brief: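 Drug-sensitized S. cerevisiae cultures grown to late logarithmic phase, then exposed to 25 μM inhibitor for 2 h. Polyadenylated mRNA isolated, converted to biotin-labeled cRNA and hybridized to a set of four high-density arrays carrying more than 260,000 25-nucleotide oligomers. Transcripts scored as changed when they shifted more than twofold in triplicate hybridizations for each of two independent experiments.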

Saccharomyces cerevisiae [6] = assay: Growth inhibition of delta snq2, delta pdr5 and delta erg6 knock out yeast YRP1 after 2 hrs; assay type: functional
Saccharomyces cerevisiae [7] = assay: Induction of YAL061W gene expression in delta snq2, delta pdr5 and delta erg6 knock out yeast YRP1 at 25 µM after 2 hrs by high-density oligonucleotide array; assay type: functional, organism-based; settings: 25 M; method in brief: as §1

In the case of `CC(C)n1cnc2/c(=N/c3cccc(Cl)c3)nc(NCCO)[nH]c21`, the Activity [1] is reported as “Active”, the Activity (Saccharomyces cerevisiae [2]) is reported as “Active” and the Activity (Saccharomyces cerevisiae [3]) is reported as “Active”. For the same molecule, the Activity (Nucleic Acid) was “Active”, the Activity (Saccharomyces cerevisiae [4]) was “Active” and the Activity (Saccharomyces cerevisiae [5]) was “Active”. For the same molecule, the GI50 (Saccharomyces cerevisiae [6]) was 30 µM and the Activity (Saccharomyces cerevisiae [7]) was “Active”.
For `CN1CC[C@H](c2c(O)cc(O)c3c(=O)cc(-c4ccccc4Cl)oc23)[C@H](O)C1` [ALVOCIDIB], the Activity (Saccharomyces cerevisiae [2]) was “Active”, the Activity (Saccharomyces cerevisiae [3]) was “Active” and the Activity (Saccharomyces cerevisiae [4]) was “Active”. For the same molecule, the Activity (Saccharomyces cerevisiae [5]) was “Active” and the Activity (Saccharomyces cerevisiae [7]) was “Active”.
